Reference: publication PMC3227549 (Journal of natural products, 2010)
“Also recorded” adds a separate entry of the source.

Tests used:
[1] = test system: voltage gated sodium channel (VGSC); settings: cited from earlier work
[2] = test system: site 2 of the mammalian VGSC; settings: cited from earlier work
[3] = test system: Neuro-2a mouse neuroblastoma cells; test: Cytotoxicity to Neuro-2a mouse neuroblastoma cells; format: cell-based
[4] = test system: spontaneous Ca2+ oscillations in neocortical neurons; test: Suppression of spontaneous Ca2+ oscillations; format: cell-based, mouse
[5] = test system: voltage gated sodium channel (VGSC); test: Sodium influx / activation of VGSC in neocortical neurons; format: cell-based; settings: mouse neocortical neurons
How it was run: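 Primary neocortical neurons from embryonic day 16 Swiss-Webster mice were trypsin-dissociated, given 10 μM cytosine arabinoside on day 2, then Neurobasal/B-27 serum-free medium, and used at DIV 8–13. Cells were loaded for 1 h at 37 °C with 10 μM SBFI-AM and 0.02% Pluronic F-127, then washed in Locke's buffer. Ex 340/380 nm, em 505 nm, read every 5 s, with 60 s baseline before test compound addition. EC50 by nonlinear logistic regression.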

[6] = test system: H-460 human lung adenocarcinoma cells; test: Cytotoxicity to H-460 human lung adenocarcinoma cells; format: cell-based
brine shrimp = test: Brine shrimp toxicity assay; format: in vivo; settings: pure compound

CCC[C@@H](C)[C@H](O)[C@H](C)[C@H]1OC(=O)[C@H]([C@@H](C)O)NC(=O)[C@H](C(C)C)OC(=O)[C@H](C)[C@H](O)[C@H]([C@@H](C)CC)NC(=O)[C@@]2(C)CSC(=N2)[C@@]2(C)CSC(=N2)c2csc(n2)C[C@H](OC)[C@@H]1C [Compound 1, hoiamide A]
kind of agonism in stimulation of sodium influx in neocortical neurons [1]: partial agonist
inhibition of binding of [3H]batrachotoxin to site 2 of the mammalian VGSC [2]: inhibits the binding

CCC[C@@H](C)[C@H](O)[C@H](C)[C@H]1OC(=O)[C@H]([C@@H](C)O)NC(=O)[C@H]([C@@H](C)CC)OC(=O)[C@H](C)[C@H](O)[C@H]([C@@H](C)CC)NC(=O)[C@@]2(C)CSC(=N2)[C@@]2(C)CSC(=N2)c2csc(n2)C[C@H](OC)[C@@H]1C [Compound 2, hoiamide B]
Neuro-2a (IC50 μM) [3]: Inactive

CCC[C@@H](C)[C@H](O)[C@H](C)[C@@H](O)[C@@H](C)[C@H](Cc1nc(C2=N[C@@](C)(C3=N[C@@](C)(C(=O)N[C@H]([C@@H](O)[C@@H](C)C(=O)OCC)[C@@H](C)CC)CS3)CS2)cs1)OC [Compound 3, hoiamide C]
suppressed spontaneous Ca2+ oscillations, EC50 [4]: no significant effects; also recorded: no significant pharmacological activity
stimulated sodium influx, EC50 [5]: no significant effects; also recorded: no significant pharmacological activity
H-460 (IC50 μM) [6]: Inactive
Neuro-2a (IC50 μM) [3]: Inactive
LC50 in the brine shrimp toxicity assay (brine shrimp): 1300 nM
